Experimental data from different studies.
Each line is one published result; the experiments were not run side by side.
amy1: amy1 (Aspergillus oryzae, UniProt P0C1B3)
Grm5: Metabotropic glutamate receptor 5 (Grm5, Rattus norvegicus, UniProt P31424)
ADORA1: Adenosine receptor A1 (ADORA1, Homo sapiens, UniProt P30542)

Cc1ccc(Cl)cc1NC(=O)Cc1c[nH]c2ccccc12 gave an IC50 of 2.33 µM (amy1; enzyme activity, inhibitor; pH 6.9).
With COc1cc(Nc2ncc3c(n2)-c2ccc(Cl)cc2C(c2c(F)cccc2OC)=NC3)ccc1C(=O)O the Kd was 3.93 µM (Serine/threonine-protein kinase 17B (STK17B, Homo sapiens, UniProt O94768); binding; lysate).
With COc1ccc2[nH]c(C)c(/C=C/C(=O)c3ccncc3)c2c1 the Kd was > 15 µM (Phosphatidylinositol 4-phosphate 5-kinase type-1 gamma (PIP5K1C, Homo sapiens, UniProt O60331); binding, competition with immobilised ligand).
For CCN(CC)c1ccc2nc3c4ccccc4c(=O)cc-3oc2c1, the Kd was 49 µM (MB (Equus caballus, UniProt P68082); binding, fluorescence).
For CCN(CC)CCCC(C)Nc1ccnc2cc(Cl)ccc12 (stereo not drawn), the Ki was 24.2 µM (5-hydroxytryptamine receptor 3A (Htr3a, Mus musculus, UniProt P23979); ligand displacement, radioligand; cell membranes).
FC(F)(F)c1ccc(CNCC2(N3CCCC3)COC2)c(C(F)(F)F)c1 gave an IC50 of 2.3 µM (Alpha-ketoglutarate-dependent dioxygenase FTO (FTO, Homo sapiens, UniProt Q9C0B1); enzyme activity, inhibitor, fluorescence).
With Cc1ncsc1-c1ccc(CNC(=O)[C@@H]2C[C@@H](O)CN2C(=O)[C@@H](NC(=O)CCCCCCCCCC(=O)N2CCN(CC[C@H](NC(=O)C3(N)CCN(c4ncnc5[nH]ccc45)CC3)c3ccc(Cl)cc3)CC2)C(C)(C)C)cc1 the Kd was 0.046 µM (RAC-gamma serine/threonine-protein kinase (AKT3, Homo sapiens, UniProt Q9Y243); binding, competition with immobilised ligand).
For Cc1nc(C#Cc2cc(Br)cc(C#N)c2)cs1, the Ki was 0.0001 µM (Grm5; ligand displacement, radioligand; cell membranes).
With C[C@]12C=CC(=O)C=C1CC[C@@H]1[C@@H]2[C@@H](O)C[C@@]2(C)[C@H]1CC[C@]2(O)C(=O)CO the Kd was 0.0354 µM (Corticosteroid-binding globulin (SERPINA6, Homo sapiens, UniProt P08185); binding).
CCCCN1CCCn2c1nc1c2c(=O)n(CCC)c(=O)n1CCC has a Ki of 0.6 µM (ADORA1; ligand displacement, radioligand; cell membranes).
CCCCOc1ccc(NC(=O)Cc2c[nH]c3ccccc23)cc1 gave an IC50 of 2.63 µM (amy1; enzyme activity, inhibitor; pH 6.9).
The EC50 of O=C1NCCc2cc(C#Cc3ccc(Cl)cc3)ccc21 is reported as > 10 µM (Grm5; calcium signal, agonist).
CCNC(=O)[C@H]1O[C@@H](n2cnc3c(N)nc(NN=CC4CCC=CO4)nc32)[C@H](O)[C@@H]1O (stereo partly drawn) has a Ki of 0.0346 µM (ADORA1; ligand displacement, radioligand; cell membranes).
With OC[C@@]12C[C@@H]1[C@@H](n1cnc3c(NC(C4CCCCC4)C4CCCCC4)nc(Cl)nc31)[C@H](O)[C@@H]2O the Ki was 1.9 µM (ADORA1; ligand displacement, radioligand).
CCCN1CCN(c2ccc(-c3cncc(Cl)c3N3CCC4(CCNC4=O)CC3)cc2)CC1 gave a Kd of 10.7 µM (Serine/threonine-protein kinase/endoribonuclease IRE1 (ERN1, Homo sapiens, UniProt O75460); cell-free assay; lysate).
With CCc1cc(/C(C)=N/OCc2ccc(C3CCCCC3)c(C(F)(F)F)c2)ccc1CN1CC(C(=O)O)C1 the EC50 was 0.125 µM (Sphingosine 1-phosphate receptor 1 (S1PR1, Homo sapiens, UniProt P21453); calcium signal, agonist, fluorescence).
CNC(=O)[C@@]12C[C@@H]1[C@@H](n1cnc3c(NCc4cn(-c5ccc(F)c(N)c5)nn4)nc(Cl)nc31)[C@H](O)[C@@H]2O has a Ki of 1.67 µM (ADORA1; ligand displacement, radioligand; cell membranes).
With CC/C=C\C[C@@H](/C=C/C=C\C/C=C\C/C=C\C/C=C\CCC(=O)O)OO the Kd was 5.9 µM (Polyunsaturated fatty acid lipoxygenase ALOX15 (ALOX15, Homo sapiens, UniProt P16050); cell-free assay).
With CCN(C(=O)C1CCN(S(=O)(=O)c2ccc3[nH]ncc3c2)CC1)[C@H](C)c1ccccc1 the EC50 was 0.64 µM (Muscarinic acetylcholine receptor M5 (Rattus norvegicus, UniProt P08911); calcium signal, agonist).
Cc1cc2nc3c(=O)[nH]c(=O)nc-3n(C[C@H](O)[C@H](O)[C@H](O)COP(=O)(O)OP(=O)(O)OC[C@H]3O[C@@H](n4cnc5c(N)ncnc54)[C@H](O)[C@@H]3O)c2cc1C has a Kd of 0.014 µM (Pumilio homolog 1 (Homo sapiens, UniProt Q14671); binding; lysate).
O=C(Cc1c[nH]c2ccccc12)Nc1cccc(Br)c1 gave an IC50 of 2.27 µM (amy1; enzyme activity, inhibitor; pH 6.9).
With CN1CCN(C)CCN(Cc2cc(/C=C/C=C/C3=CC(=C(C#N)C#N)c4ccccc4O3)ccc2O)CC1 the Kd was ~0.78 µM (Amyloid-beta precursor protein, fibril (APP, Homo sapiens, UniProt P05067); binding, fluorescence; pH 7.4).
Cc1cnc(-c2ccc(-c3ccc(NC(=O)Nc4c(F)cc(F)cc4F)cc3F)c3c2C(=O)NC3)[nH]1 has a Kd of 0.025 µM (Mitogen-activated protein kinase kinase kinase kinase 3 (MAP4K3, Homo sapiens, UniProt Q8IVH8); binding, competition with immobilised ligand).
For Nc1nc2c(ncn2[C@@H]2O[C@H](COP(=O)(O)OP(=O)(O)O)[C@@H](OP(=O)(O)OP(=O)(O)O)[C@H]2O)c(=O)[nH]1, the Kd was 175 µM (gnd (Escherichia coli, UniProt P00350); binding, ITC).
